This is an account of results in ChEMBL document CHEMBL1137681, “Design, synthesis and characterization of N9/N7-substituted 6-aminopurines as VEGF-R and EGF-R inhibitors” (Eur J Med Chem, 2009).

For assay [1], the target named is Aurora kinase B (Homo sapiens, UniProt Q96GD4). Kind of assay: Inhibition of Aurora B. Summed up: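 Buffer was HEPES-NaOH pH 7.5 with MgCl2, MnCl2, vanadate, DTT, PEG20000 and 1% DMSO. Run 80 min at 30 °C, quenched with 2% H3PO4, NaCl-washed, then scintillation-counted. IC50 fitted from 10 concentrations tested once each.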
In assay [2] the target is Cyclin-dependent kinase 2 (Homo sapiens) (UniProt P24941). Put plainly: Inhibition of CDK2/cyclin A up to 100 uM. Summed up: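 Buffer was HEPES-NaOH pH 7.5 with MgCl2/MnCl2, vanadate, DTT, PEG20000 and 1% DMSO. Run 80 min at 30 °C, H3PO4 stop, NaCl wash, scintillation read-out. IC50 from 10 concentrations, singlicate.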
The target of assay [3] is Cyclin-dependent kinase 4/cyclin D1 (Homo sapiens) (UniProt P11802+P24385). Put plainly: Inhibition of CDK4/Cyclin D1 up to 100 uM. It counts as protein-complex assay. Summed up:
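Buffer: HEPES-NaOH pH 7.5, Mg2+/Mn2+, vanadate, DTT, PEG20000, 1% DMSO. Incubated 80 min at 30 °C, stopped with 2% H3PO4, washed with 0.9% NaCl, and counted by scintillation. IC50 from 10 concentrations, singlicate.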

The target of assay [4] is Mitogen-activated protein kinase kinase kinase 8 (Homo sapiens) (UniProt P41279). Put plainly: Inhibition of COT.
The target in assay [5] is Epidermal growth factor receptor (Homo sapiens, UniProt P00533). Put plainly: Inhibition of EGFR.
Assay [6] addresses Receptor tyrosine-protein kinase erbB-2 (Homo sapiens, UniProt P04626). Kind of assay: Inhibition of ERBB2. In short, it runs like this:
(§1)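 Buffer: HEPES-NaOH pH 7.5, Mg2+/Mn2+, vanadate, DTT, PEG20000, 1% DMSO. Incubated 30 °C for 80 min, stopped with 2% H3PO4, washed, and scintillation-counted. IC50 from 10 concentrations in singlicate.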

Assay [7] concerns the target Focal adhesion kinase 1 (Homo sapiens) (UniProt Q05397). Put plainly: Inhibition of FAK up to 100 uM. In short, it runs like this:
as §1

Assay [8] addresses Proto-oncogene tyrosine-protein kinase Src (Homo sapiens, UniProt P12931). Put plainly: Inhibition of SRC.
In assay [9] the target is Vascular endothelial growth factor receptor 2 (Homo sapiens, UniProt P35968). Kind of assay: Inhibition of VEGFR2.
The target in assay [10] is Vascular endothelial growth factor receptor 3 (Homo sapiens, UniProt P35916). Kind of assay: Inhibition of VEGFR3.
Assay [11] concerns the target Receptor-type tyrosine-protein kinase FLT3 (Homo sapiens) (UniProt P36888). Put plainly: Inhibition of FLT3 up to 100 uM.
In assay [12] the target is Insulin receptor (Homo sapiens) (UniProt P06213). Put plainly: Inhibition of INSR up to 100 uM.
The target of assay [13] is Hepatocyte growth factor receptor (Homo sapiens) (UniProt P08581). Kind of assay: Inhibition of MET up to 100 uM.
For assay [14], the target named is T1, Serine/threonine-protein kinase PLK4 (Homo sapiens) (UniProt O00444).
T1 sequence (whole entry): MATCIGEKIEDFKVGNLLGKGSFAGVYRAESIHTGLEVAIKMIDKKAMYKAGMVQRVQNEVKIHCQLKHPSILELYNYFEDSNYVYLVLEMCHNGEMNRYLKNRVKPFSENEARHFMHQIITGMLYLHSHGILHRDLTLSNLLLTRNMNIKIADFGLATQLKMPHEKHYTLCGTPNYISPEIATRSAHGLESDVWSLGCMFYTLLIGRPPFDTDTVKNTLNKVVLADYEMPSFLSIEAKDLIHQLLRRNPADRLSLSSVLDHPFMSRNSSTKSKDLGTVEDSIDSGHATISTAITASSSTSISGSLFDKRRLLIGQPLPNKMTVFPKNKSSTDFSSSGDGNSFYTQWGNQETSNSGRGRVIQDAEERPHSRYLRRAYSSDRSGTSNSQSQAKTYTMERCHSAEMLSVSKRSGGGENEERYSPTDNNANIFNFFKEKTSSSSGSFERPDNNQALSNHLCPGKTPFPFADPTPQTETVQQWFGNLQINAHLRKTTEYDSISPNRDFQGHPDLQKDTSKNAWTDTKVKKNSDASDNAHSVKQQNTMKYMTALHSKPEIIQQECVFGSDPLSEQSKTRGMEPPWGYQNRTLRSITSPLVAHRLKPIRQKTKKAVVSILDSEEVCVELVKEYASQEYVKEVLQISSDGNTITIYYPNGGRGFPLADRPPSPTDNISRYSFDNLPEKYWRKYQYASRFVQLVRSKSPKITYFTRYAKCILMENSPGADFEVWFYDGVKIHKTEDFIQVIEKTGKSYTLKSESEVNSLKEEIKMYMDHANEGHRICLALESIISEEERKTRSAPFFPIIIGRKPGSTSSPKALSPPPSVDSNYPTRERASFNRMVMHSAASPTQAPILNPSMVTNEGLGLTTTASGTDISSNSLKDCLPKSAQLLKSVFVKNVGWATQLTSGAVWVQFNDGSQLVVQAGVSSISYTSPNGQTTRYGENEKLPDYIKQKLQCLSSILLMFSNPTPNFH
Kind of assay: Inhibition of SAK up to 100 uM.

In assay [15] the target is Angiopoietin-1 receptor (Homo sapiens, UniProt Q02763). Put plainly: Inhibition of TIE2.
Assay [16] concerns the target Casein kinase II subunit alpha (Homo sapiens) (UniProt P68400). Put plainly: Inhibition of CK2alpha1. In short, it runs like this: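 Run in HEPES-NaOH pH 7.5 with MgCl2, MnCl2, orthovanadate, DTT, PEG20000 and 1% DMSO at 30 °C for 80 min. IC50 from 10 concentrations, singlicate.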
The target of assay [17] is T2, NUAK family SNF1-like kinase 1 (Homo sapiens) (UniProt O60285).
T2 sequence (whole entry): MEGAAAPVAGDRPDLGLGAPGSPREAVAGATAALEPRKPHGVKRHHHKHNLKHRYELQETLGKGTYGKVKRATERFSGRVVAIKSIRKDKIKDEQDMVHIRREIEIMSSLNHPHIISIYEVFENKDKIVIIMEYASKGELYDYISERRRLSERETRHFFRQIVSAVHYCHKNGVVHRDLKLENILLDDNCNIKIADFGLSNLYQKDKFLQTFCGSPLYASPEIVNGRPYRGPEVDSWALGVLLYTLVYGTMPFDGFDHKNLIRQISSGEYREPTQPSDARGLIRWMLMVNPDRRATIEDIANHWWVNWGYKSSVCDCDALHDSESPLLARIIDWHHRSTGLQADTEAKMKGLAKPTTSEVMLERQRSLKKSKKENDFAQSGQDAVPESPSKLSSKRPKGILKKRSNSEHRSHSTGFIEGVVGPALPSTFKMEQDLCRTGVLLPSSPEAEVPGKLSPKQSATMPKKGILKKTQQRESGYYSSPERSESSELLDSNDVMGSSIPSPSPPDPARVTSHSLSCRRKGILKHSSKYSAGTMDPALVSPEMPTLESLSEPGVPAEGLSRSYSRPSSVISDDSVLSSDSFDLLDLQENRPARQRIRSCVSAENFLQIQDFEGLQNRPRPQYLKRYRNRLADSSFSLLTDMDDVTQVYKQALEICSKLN
Put plainly: Inhibition of ARK5 up to 100 uM.

Active and inactive are the calls of the source. The rule behind the calls is not given here.

Hepatocyte growth factor receptor (Homo sapiens), sequence (P08581 whole entry): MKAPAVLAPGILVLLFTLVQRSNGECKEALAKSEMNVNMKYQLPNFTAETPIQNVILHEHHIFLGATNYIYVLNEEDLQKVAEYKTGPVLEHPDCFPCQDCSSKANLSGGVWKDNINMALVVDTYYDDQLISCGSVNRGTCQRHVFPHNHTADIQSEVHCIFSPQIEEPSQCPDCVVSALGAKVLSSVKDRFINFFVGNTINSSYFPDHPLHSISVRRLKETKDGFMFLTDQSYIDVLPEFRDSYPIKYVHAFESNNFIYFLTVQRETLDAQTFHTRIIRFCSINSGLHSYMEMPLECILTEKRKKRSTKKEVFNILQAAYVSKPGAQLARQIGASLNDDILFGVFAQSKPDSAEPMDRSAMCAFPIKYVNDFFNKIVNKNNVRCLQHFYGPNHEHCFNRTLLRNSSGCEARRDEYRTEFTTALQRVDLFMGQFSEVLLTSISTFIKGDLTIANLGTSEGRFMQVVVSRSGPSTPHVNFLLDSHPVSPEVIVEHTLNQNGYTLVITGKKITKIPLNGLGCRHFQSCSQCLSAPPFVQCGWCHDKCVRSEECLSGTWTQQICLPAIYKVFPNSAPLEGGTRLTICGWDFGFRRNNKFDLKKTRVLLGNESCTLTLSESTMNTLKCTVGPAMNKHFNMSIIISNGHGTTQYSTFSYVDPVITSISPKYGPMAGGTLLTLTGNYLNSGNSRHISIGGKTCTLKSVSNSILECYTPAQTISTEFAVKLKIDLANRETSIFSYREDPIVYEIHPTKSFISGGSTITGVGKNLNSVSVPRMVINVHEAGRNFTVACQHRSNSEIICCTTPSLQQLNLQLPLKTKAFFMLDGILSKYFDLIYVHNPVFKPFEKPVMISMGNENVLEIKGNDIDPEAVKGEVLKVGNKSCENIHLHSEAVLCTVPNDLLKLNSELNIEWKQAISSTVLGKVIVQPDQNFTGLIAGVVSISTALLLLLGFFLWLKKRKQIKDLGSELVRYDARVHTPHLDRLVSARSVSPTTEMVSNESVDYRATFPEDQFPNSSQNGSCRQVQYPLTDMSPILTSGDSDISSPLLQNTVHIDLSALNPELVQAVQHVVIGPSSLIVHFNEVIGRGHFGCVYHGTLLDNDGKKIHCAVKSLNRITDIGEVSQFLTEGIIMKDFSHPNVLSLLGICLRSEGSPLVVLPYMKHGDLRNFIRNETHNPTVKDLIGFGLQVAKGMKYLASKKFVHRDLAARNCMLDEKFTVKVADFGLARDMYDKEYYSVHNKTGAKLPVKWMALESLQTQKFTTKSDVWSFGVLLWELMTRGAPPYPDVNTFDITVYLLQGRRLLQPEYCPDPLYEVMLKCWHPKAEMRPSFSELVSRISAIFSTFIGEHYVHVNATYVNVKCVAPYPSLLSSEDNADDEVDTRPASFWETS
Focal adhesion kinase 1 (Homo sapiens), sequence (Q05397 2-1052 limits assumed): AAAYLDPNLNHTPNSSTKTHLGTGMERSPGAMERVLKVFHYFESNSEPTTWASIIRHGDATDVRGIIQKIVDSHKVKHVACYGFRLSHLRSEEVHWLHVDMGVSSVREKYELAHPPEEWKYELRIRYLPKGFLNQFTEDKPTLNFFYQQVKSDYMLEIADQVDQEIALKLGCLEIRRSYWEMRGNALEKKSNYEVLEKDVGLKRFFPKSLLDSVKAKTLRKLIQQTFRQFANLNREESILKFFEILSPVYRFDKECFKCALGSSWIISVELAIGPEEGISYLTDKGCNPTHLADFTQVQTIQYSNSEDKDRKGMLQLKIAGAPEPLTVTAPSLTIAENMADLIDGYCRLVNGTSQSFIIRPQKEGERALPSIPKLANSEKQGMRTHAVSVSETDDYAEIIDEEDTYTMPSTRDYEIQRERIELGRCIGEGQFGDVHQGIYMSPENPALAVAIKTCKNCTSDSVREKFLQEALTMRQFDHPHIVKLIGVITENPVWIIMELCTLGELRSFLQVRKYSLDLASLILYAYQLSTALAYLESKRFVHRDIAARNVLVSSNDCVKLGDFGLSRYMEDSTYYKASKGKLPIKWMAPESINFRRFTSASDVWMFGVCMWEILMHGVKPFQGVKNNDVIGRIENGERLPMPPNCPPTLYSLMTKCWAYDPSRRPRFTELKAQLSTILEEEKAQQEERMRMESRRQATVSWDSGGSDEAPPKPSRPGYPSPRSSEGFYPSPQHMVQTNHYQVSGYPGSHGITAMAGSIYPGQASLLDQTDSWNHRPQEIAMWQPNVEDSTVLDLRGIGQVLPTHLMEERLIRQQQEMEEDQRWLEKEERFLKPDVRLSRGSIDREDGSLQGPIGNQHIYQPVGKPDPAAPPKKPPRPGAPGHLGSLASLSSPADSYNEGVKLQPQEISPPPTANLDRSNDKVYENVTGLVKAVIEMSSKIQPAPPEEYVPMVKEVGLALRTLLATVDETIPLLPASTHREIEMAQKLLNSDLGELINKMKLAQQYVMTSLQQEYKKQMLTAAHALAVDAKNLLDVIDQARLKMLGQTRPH
Proto-oncogene tyrosine-protein kinase Src, sequence (P12931 2-536 limits assumed): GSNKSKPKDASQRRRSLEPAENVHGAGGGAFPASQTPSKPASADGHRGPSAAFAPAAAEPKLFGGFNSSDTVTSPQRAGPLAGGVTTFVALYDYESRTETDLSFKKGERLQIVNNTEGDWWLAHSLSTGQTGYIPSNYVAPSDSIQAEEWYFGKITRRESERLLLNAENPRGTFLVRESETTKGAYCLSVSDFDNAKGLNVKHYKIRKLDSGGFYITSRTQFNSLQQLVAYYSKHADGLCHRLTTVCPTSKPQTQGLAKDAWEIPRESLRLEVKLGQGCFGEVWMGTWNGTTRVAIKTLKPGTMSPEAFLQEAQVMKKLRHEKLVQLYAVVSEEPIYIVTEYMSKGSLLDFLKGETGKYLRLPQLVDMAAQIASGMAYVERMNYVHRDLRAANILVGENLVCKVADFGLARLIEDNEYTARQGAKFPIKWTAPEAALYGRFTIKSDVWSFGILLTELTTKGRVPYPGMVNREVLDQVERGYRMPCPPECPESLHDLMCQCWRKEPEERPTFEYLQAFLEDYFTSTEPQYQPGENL
Casein kinase II subunit alpha (Homo sapiens), sequence (P68400 whole entry, looked up): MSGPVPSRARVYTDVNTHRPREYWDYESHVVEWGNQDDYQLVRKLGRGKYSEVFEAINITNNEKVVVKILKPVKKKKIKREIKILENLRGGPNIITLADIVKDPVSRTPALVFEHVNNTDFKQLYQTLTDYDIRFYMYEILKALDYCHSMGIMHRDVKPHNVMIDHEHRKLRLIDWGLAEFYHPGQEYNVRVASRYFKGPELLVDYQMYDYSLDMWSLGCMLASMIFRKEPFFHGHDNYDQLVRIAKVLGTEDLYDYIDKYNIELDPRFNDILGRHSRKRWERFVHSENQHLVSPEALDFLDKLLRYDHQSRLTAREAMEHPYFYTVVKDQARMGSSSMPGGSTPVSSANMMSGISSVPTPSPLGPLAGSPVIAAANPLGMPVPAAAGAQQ
Mitogen-activated protein kinase kinase kinase 8 (Homo sapiens), sequence (P41279 whole entry): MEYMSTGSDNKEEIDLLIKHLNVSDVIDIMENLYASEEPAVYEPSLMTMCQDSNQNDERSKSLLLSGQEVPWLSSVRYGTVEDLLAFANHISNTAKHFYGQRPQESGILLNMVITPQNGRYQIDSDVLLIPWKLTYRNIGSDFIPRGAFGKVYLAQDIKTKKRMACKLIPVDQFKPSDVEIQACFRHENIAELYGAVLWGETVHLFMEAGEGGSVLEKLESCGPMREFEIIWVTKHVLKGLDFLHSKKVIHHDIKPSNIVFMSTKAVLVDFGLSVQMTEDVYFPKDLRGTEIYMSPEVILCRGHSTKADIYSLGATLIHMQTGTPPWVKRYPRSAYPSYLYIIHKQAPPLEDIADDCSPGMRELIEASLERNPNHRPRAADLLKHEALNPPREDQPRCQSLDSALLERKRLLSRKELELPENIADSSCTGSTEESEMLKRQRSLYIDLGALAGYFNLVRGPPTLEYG
Receptor-type tyrosine-protein kinase FLT3 (Homo sapiens), sequence (P36888 whole entry): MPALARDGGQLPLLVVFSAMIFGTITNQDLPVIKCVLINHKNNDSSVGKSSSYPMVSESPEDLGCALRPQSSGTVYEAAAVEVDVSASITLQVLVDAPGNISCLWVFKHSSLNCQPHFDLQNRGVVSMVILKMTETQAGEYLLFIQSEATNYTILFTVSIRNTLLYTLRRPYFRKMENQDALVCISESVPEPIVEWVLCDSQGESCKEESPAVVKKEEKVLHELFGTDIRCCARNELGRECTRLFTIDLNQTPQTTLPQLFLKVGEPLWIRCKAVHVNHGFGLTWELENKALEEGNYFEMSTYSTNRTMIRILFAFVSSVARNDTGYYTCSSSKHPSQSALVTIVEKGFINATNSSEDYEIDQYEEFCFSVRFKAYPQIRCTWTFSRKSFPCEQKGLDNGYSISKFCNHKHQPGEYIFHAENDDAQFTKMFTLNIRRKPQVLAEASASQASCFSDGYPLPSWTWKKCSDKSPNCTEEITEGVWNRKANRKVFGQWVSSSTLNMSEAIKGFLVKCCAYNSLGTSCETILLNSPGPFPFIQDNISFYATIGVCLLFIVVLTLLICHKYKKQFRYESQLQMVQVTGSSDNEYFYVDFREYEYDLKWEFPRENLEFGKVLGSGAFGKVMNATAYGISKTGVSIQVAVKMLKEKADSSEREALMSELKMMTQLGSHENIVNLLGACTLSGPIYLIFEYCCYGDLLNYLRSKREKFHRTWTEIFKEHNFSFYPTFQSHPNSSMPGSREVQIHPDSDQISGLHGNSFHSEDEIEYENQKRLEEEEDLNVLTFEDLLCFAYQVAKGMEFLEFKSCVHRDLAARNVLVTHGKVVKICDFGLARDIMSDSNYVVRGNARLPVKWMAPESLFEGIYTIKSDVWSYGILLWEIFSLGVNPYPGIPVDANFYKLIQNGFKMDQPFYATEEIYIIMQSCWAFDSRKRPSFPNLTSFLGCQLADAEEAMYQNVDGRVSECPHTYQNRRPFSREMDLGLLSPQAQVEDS

As for `CN(C)c1ncnc2c1ncn2CC(=O)c1c[nH]c2ccccc12`, the inhibition entry in assay [1], in assay [2], in [3], in [4], in [5] and in assay [6] was “inactive” in each case. For the same compound, the inhibition result in assay [7], in assay [8], in [9], in [10], in assay [11] and in assay [12] was “inactive” each time. Moreover, the inhibition entry in [13], in [14], in assay [15], in [16] and in assay [17] was “inactive” in each case.
One may read the IC50 as the concentration that gives 50% inhibition. In the case of `Nc1ncnc2c1ncn2CC(=O)c1cccnc1`, the inhibition result in [1], in assay [2], in [3], in assay [4], in [6] and in assay [7] was “inactive” each time. The inhibition entry in [10], in assay [11], in assay [12], in assay [13], in assay [14] and in [15] was “inactive” throughout. Further, the inhibition entry in [16] and in assay [17] was “inactive” each time. Also, the IC50 in assay [5] amounted to 93 µM; in [8], 75 µM; in assay [9] it was 58 µM.
